Reference: ChEMBL document CHEMBL3286372, “Design, synthesis and structure-activity relationship of novel semi-synthetic flavonoids as antiproliferative agents” (2014)

Assays:
SF-268 = assay: Growth inhibition of human SF268 cells after 48 hrs by coulter counting analysis; format: functional; conditions: SF-268, 48 h
How it was run: (§1)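 Five-dose NCI-60 follow-up, 0.01–100 µM, made from DMSO stock in buffered saline (final DMSO <1%), in duplicate wells. Cells in RPMI 1640 with 10% FBS at 6×10^4 cells/ml, 37 °C, 5% CO2, 48 h. Cells diluted tenfold in saline, Coulter-counted and corrected for dilution. GI50, TGI and LC50 taken from log concentration–percent growth curves.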

[1] = Growth inhibition of human NCI-ADR-RES cells after 48 hrs by coulter counting analysis; format: functional; how it was run: as §1
SK-OV-3 = assay: Growth inhibition of human SKOV3 cells after 48 hrs by coulter counting analysis; format: functional; conditions: SK-OV-3, 48 h; how it was run: as §1
M14 = assay: Growth inhibition of human M14 cells after 48 hrs by coulter counting analysis; format: functional; conditions: M14, 48 h
How it was run: (§2)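 NCI five-dose screen at 0.01-100 µM, diluted from DMSO stocks in buffered saline (final DMSO <1%). Cells at 6×10^4 cells/ml in RPMI 1640 with 10% FBS, in duplicate wells, at 37 °C under 5% CO2 for 48 h. Cells diluted tenfold in saline and Coulter-counted. GI50, TGI and LC50 taken from log concentration-growth inhibition curves.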

HT-29 = assay: Growth inhibition of human HT-29 cells after 48 hrs by coulter counting analysis; format: functional; conditions: HT-29, 48 h; how it was run: as §2
[2] = Growth inhibition of human MOLT4 cells after 48 hrs by coulter counting analysis; format: functional; conditions: MOLT-4, 48 h; how it was run: as §1
NCI-H23 = assay: Growth inhibition of human NCI-H23 cells after 48 hrs by coulter counting analysis; format: functional; conditions: NCI-H23, 48 h; how it was run: as §1
MCF7 = assay: Growth inhibition of human MCF7 cells after 48 hrs by coulter counting analysis; format: functional; conditions: MCF7, 48 h; how it was run: as §2
ACHN = assay: Growth inhibition of human ACHN cells after 48 hrs by coulter counting analysis; format: functional; how it was run: as §2
SK-MEL-2 = assay: Growth inhibition of human SK-MEL-2 cells after 48 hrs by coulter counting analysis; format: functional; conditions: SK-MEL-2, 48 h; how it was run: as §1
SW-620 = assay: Growth inhibition of human SW620 cells after 48 hrs by coulter counting analysis; format: functional; conditions: SW-620, 48 h; how it was run: as §1
COLO 205 = assay: Growth inhibition of human COLO205 cells after 48 hrs by coulter counting analysis; format: functional; conditions: COLO 205, 48 h; how it was run: as §2
RPMI-8226 = assay: Growth inhibition of human RPMI8226 cells after 48 hrs by coulter counting analysis; format: functional; conditions: RPMI-8226, 48 h; how it was run: as §1
NCI-H322M = assay: Growth inhibition of human NCI-H322M cells after 48 hrs by coulter counting analysis; format: functional; how it was run: as §1
[3] = Growth inhibition of human UACC257 cells after 48 hrs by coulter counting analysis; format: functional; conditions: UACC-257, 48 h
How it was run: (§3)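 NCI five-dose screen, 0.01-100 µM, from DMSO stocks diluted in buffer saline (final DMSO <1%). Cells grown in RPMI 1640 + 10% FBS, seeded at 6×10^4 cells/ml, in duplicate wells. Exposure 48 h at 37 °C, 5% CO2. Cells diluted 10-fold in saline and counted by Coulter counter. GI50 derived from log concentration–percent growth inhibition curves. Controls carried matching PBS/saline/DMSO.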

[4] = Growth inhibition of human OVCAR5 cells after 48 hrs by coulter counting analysis; format: functional; conditions: OVCAR-5, 48 h; how it was run: as §1
[5] = molecular target: Glycogen synthase kinase-3 beta (Homo sapiens) (UniProt P49841); assay: Inhibition of GSK-3beta (unknown origin) at 20 uM after 30 mins by scintillation counting analysis relative to control
Chain of Glycogen synthase kinase-3 beta (Homo sapiens) (P49841 whole entry, looked up): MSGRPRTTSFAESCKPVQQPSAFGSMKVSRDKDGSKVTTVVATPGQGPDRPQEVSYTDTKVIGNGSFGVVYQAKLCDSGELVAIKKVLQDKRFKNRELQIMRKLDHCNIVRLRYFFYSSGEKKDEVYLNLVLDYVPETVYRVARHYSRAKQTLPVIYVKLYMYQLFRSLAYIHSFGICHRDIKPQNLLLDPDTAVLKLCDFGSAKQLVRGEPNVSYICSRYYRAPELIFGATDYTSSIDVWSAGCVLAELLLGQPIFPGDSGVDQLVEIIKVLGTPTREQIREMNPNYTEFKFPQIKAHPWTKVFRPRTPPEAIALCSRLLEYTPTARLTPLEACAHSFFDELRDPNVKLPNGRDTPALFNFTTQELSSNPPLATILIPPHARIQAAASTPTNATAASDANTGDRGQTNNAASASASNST
How it was run: (§4)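 Recombinant kinases, cloned, expressed and purified in-house. Radiometric ³³P-ATP assay with kinase at ~10-50 nM final and 1-5 µg peptide or protein substrate. Compound at 20 µM final, in duplicate. Reaction started by adding ATP, run 30 min at ambient temperature, then spotted on P81 phosphocellulose. Plates washed in 1% phosphoric acid and counted by scintillation. No-substrate blank subtracted. Result is mean % activity change versus DMSO control.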

[6] = Growth inhibition of human UACC62 cells after 48 hrs by coulter counting analysis; format: functional; conditions: UACC-62, 48 h; how it was run: as §3
[7] = molecular target: Cyclin-dependent kinase 2/cyclin E1 (Homo sapiens) (UniProt P24864+P24941); assay: Inhibition of CDK2/Cyclin E1 (unknown origin) at 20 uM after 30 mins by scintillation counting analysis relative to control; format: protein-complex assay; how it was run: as §4
A498 = assay: Growth inhibition of human A498 cells after 48 hrs by coulter counting analysis; format: functional; conditions: A498, 48 h; how it was run: as §2
CAKI-1 = assay: Growth inhibition of human CAKI-1 cells after 48 hrs by coulter counting analysis; format: functional; conditions: CAKI-1, 48 h; how it was run: as §2
KM12 = assay: Growth inhibition of human KM12 cells after 48 hrs by coulter counting analysis; format: functional; conditions: KM12, 48 h; how it was run: as §2
CCRF-CEM = assay: Growth inhibition of human CCRF-CEM cells after 48 hrs by coulter counting analysis; format: functional; how it was run: as §2
[8] = Growth inhibition of human OVCAR3 cells after 48 hrs by coulter counting analysis; format: functional; conditions: OVCAR-3, 48 h; how it was run: as §1
NCI-H522 = assay: Growth inhibition of human NCI-H522 cells after 48 hrs by coulter counting analysis; format: functional; conditions: NCI-H522, 48 h; how it was run: as §1
[9] = Growth inhibition of human HOP92 cells after 48 hrs by coulter counting analysis; format: functional; conditions: HOP-92, 48 h; how it was run: as §2
HCT-116 = assay: Growth inhibition of human HCT116 cells after 48 hrs by coulter counting analysis; format: functional; conditions: HCT-116, 48 h; how it was run: as §2
DU-145 = assay: Growth inhibition of human DU145 cells after 48 hrs by coulter counting analysis; format: functional; conditions: DU-145, 48 h; how it was run: as §2
[10] = Growth inhibition of human UO31 cells after 48 hrs by coulter counting analysis; format: functional; conditions: UO-31, 48 h; how it was run: as §3
[11] = Growth inhibition of human EKVX cells after 48 hrs by coulter counting analysis; format: functional; how it was run: as §2
SN12C = assay: Growth inhibition of human SN12C cells after 48 hrs by coulter counting analysis; format: functional; how it was run: as §1
[12] = Growth inhibition of human HCT15 cells after 48 hrs by coulter counting analysis; format: functional; conditions: HCT-15, 48 h; how it was run: as §2
786-0 = assay: Growth inhibition of human 786-0 cells after 48 hrs by coulter counting analysis; format: functional; conditions: 786-0, 48 h; how it was run: as §2
U-251 = assay: Growth inhibition of human U251 cells after 48 hrs by coulter counting analysis; format: functional; conditions: U-251, 48 h; how it was run: as §3
Malme-3M = assay: Growth inhibition of human MALME-3M cells after 48 hrs by coulter counting analysis; format: functional; how it was run: as §2
[13] = Growth inhibition of human SF295 cells after 48 hrs by coulter counting analysis; format: functional; conditions: SF-295, 48 h; how it was run: as §1
PC-3 = assay: Growth inhibition of human PC3 cells after 48 hrs by coulter counting analysis; format: functional; conditions: PC-3, 48 h; how it was run: as §1
[14] = Growth inhibition of human LOXIMVI cells after 48 hrs by coulter counting analysis; format: functional; conditions: LOX IMVI; how it was run: as §2
[15] = Growth inhibition of human BT549 cells after 48 hrs by coulter counting analysis; format: functional; conditions: BT-549, 48 h; how it was run: as §2
[16] = read-out: LC50 (the source's name)

SMILES: COc1c2occc2c(OC)c2c(=O)c(CN3CCOCC3)c(/C=C/c3ccc(N(C)C)cc3)oc12
- GI50 (SF-268): 2220 nM
- GI50 [1]: 2630 nM
- GI50 (SK-OV-3): 2.72 µM
- GI50 (M14): 2340 nM
- GI50 (HT-29): 2200 nM
- CC50 (HT-29; [16]): 6.68 µM
- GI50 [2]: 1580 nM
- GI50 (NCI-H23): 2560 nM
- GI50 (MCF7): 1880 nM
- GI50 (ACHN): 2160 nM
- GI50 (SK-MEL-2): 1390 nM
- CC50 (SK-MEL-2; [16]): 5.89 µM
- GI50 (SW-620): 2380 nM
- GI50 (COLO 205): 1660 nM
- CC50 (COLO 205; [16]): 5.87 µM
- GI50 (RPMI-8226): 1490 nM
- GI50 (NCI-H322M): 1650 nM
- GI50 [3]: 2540 nM
- GI50 [4]: 2590 nM
- inhibition [5]: 13%
- GI50 [6]: 1860 nM
- LC50 [6]: 7.61 µM
- inhibition [7]: 0%
- GI50 (A498): 2340 nM
- GI50 (CAKI-1): 1890 nM
- GI50 (KM12): 1730 nM
- GI50 (CCRF-CEM): 1170 nM
- GI50 [8]: 1760 nM
- GI50 (NCI-H522): 1830 nM
- GI50 [9]: 240 nM
- GI50 (HCT-116): 2110 nM
- GI50 (DU-145): 1670 nM
- GI50 [10]: 1430 nM
- GI50 [11]: 2240 nM
- GI50 (SN12C): 2450 nM
- GI50 [12]: 2250 nM
- GI50 (786-0): 1930 nM
- GI50 (U-251): 2490 nM
- GI50 (Malme-3M): 2080 nM
- CC50 (Malme-3M; [16]): 8.65 µM
- GI50 [13]: 1820 nM
- GI50 (PC-3): 1690 nM

SMILES: COc1c2occc2c(OC)c2c(=O)c(CN3CCOCC3)c(/C=C/c3ccc(Cl)cc3)oc12
- GI50 (SF-268): 2810 nM
- GI50 [1]: 3120 nM
- GI50 (SK-OV-3): 3.56 µM
- GI50 [14]: 2180 nM
- GI50 (M14): 2760 nM
- GI50 [15]: 2380 nM
- GI50 (HT-29): 2690 nM
- GI50 [2]: 2840 nM
- GI50 (NCI-H23): 3000 nM
- GI50 (MCF7): 2100 nM
- GI50 (ACHN): 2470 nM
- GI50 (SK-MEL-2): 1650 nM
- GI50 (SW-620): 3320 nM
- GI50 (COLO 205): 2760 nM
- GI50 (RPMI-8226): 1940 nM
- GI50 (NCI-H322M): 2540 nM
- GI50 [3]: 2350 nM
- GI50 [4]: 2760 nM
- inhibition [5]: 5%
- GI50 [6]: 1900 nM
- inhibition [7]: 0%
- GI50 (CAKI-1): 2450 nM
- GI50 (KM12): 2100 nM
- GI50 (CCRF-CEM): 1780 nM
- GI50 [8]: 2340 nM
- GI50 (NCI-H522): 1770 nM
- GI50 [9]: 1280 nM
- GI50 (HCT-116): 2920 nM
- GI50 (DU-145): 2630 nM
- GI50 [11]: 2850 nM
- GI50 (SN12C): 3050 nM
- GI50 [12]: 2780 nM
- GI50 (786-0): 3090 nM
- GI50 (U-251): 3050 nM
- GI50 (Malme-3M): 2240 nM
- GI50 [13]: 2010 nM
- GI50 (PC-3): 2500 nM
